Screening data from PubChem.
Most compounds without a hit are left out; they make up all but 1.9% or so of the library.
Runt-CBFb FRET – Runt domain-CBFb interaction inhibition; Q01196+Q13951; Cerulean-Runt/Venus-CBFb FRET ratio 530/480, 1 h; inhibition, % at 20 µM; actives 0.46% (n = 220,000);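 active means inhibition over about 50% at 20 µM in the single-dose screen, limit read from the data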
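Buffer or medium: Tris pH 7.5 buffer with BSA. Assay system: Cerulean-labeled Runt domain protein. Amount: each fluorescent fusion protein 100 nM. Read-out basis: loss of energy transfer signal. Incubation: 1 h compound exposure, room temperature. Probe or stimulus: Venus-CBFb binding partner, 100 nM. Detection: FRET, excitation 422 nm, emission at 530 and 480 nm.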
Tb hexokinase – blocks Trypanosoma brucei hexokinase 1 activity; inhibition, % at 10 µM; AID 1430; recombinant TbHK1, G6PDH-coupled NADH A340; actives 0.11% (n = 220,000);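 active means inhibition of 50% or more in the single-dose primary screen; inactive means inhibition below 50%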
Hck Nef HTS – inhibitors of human Hck kinase activated by Nef. P08631. Recombinant Hck-YEEI plus Nef, Z-Lyte FRET kinase assay. inhibition, % at 20 µM. actives 0.68% (n = 220,000);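 active means Hck-Nef kinase inhibition above about 50%, limit read from the data; inactive means inhibition below that limit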
Target sequence (P08631 whole entry, looked up): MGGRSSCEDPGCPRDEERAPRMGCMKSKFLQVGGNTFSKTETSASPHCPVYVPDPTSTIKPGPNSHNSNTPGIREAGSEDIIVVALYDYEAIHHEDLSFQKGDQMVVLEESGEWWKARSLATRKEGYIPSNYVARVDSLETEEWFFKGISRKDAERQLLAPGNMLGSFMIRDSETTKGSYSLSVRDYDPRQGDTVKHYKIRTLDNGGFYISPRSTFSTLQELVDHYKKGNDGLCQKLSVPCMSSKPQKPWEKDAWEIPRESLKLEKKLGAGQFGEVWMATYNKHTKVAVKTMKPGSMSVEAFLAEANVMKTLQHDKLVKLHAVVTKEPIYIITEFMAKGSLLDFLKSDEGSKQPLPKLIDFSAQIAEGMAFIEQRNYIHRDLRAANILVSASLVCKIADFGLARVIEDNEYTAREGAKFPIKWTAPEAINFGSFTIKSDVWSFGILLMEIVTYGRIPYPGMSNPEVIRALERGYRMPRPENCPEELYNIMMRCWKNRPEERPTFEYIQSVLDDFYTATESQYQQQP
Runt-SMMHC FRET – Runt domain-CBFb-SMMHC interaction inhibition | Cerulean-Runt/Venus-CBFb-SMMHC FRET ratio 530/480, 1 h | inhibition, % at 20 µM | actives 0.74% (n = 220,000) | AID 1434;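 active means mean inhibition across duplicate retests at 20 µM reaching about 50%, limit read from the data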;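 further: inhibitors lower the FRET ratio by blocking Runt binding to CBFb-SMMHC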
RanGTP-Imp inh – disruptors of Ran-importin-beta complex formation – biochemical, FRET, CFP-Ran, YFP-importin-beta, homogeneous, primary screen | cell-free CFP-Ran/YFP-importin-beta FRET ratio | inhibition, % (test concentration not listed) | actives 1.1% (n = 300,000);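 active means more than half of the replicate wells show a fall in the fluorescence ratio signal beyond about 16%, limit read from the data, passing the limit was not always enough; inconclusive means exactly half of the replicate wells pass the set limit; inactive means fewer than half of replicates pass the limit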
YIC FRET counter – counter-screen for RanGTP-importin-beta inhibitors: YIC FRET probe; shares compounds with RanGTP-Imp inh; IC50, µM; actives 40% (n = 1,000); Purified YIC probe, intramolecular FRET ratio YFP/CFP;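 active means fitted half-maximal inhibitory concentration no more than tenfold above the top dose tested; inconclusive means flat fit with 30 to 70% activity, or poor fit; inactive means half-maximal concentration beyond tenfold above the top dose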
Hck Nef conf – Hck-Nef kinase inhibition, confirmation; shares compounds with Hck Nef HTS; Recombinant Hck-YEEI:Nef, Z-Lyte FRET kinase assay; calls only at 10 µM; actives 28% (n = 1,300);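 active means average inhibition of at least 50%, with Z-scores no higher than 3 in both the phospho-tyrosine peptide and fluorescence counterscreens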
Each line names hits and unclear results; the compound was inactive in the other large screens (follow-up assays come after a bar, where shown).

Cc1nn(Cc2ccccc2)c(C)c1C(=O)OCC(=O)NCc1ccco1	none
CN1c2ccc([N+](=O)[O-])cc2CC2(C(=O)NC(=O)N(c3ccc(Br)cc3)C2=O)C1c1ccccc1 (stereo not drawn)	none
O=c1oc2ccccc2c(O)c1C(c1ccc([N+](=O)[O-])cc1)c1c(O)c2ccccc2oc1=O	Hck Nef HTS 73 | Hck Nef conf active
COc1ccc(OC)c(N2C(=O)/C(=C/c3ccco3)C(=O)NC2=S)c1	none (no result: Runt-CBFb FRET, Tb hexokinase, Hck Nef HTS, Runt-SMMHC FRET)
Nc1c(C(=O)NCC2CCCO2)c2nc3ccccc3nc2n1Cc1ccco1 (stereo not drawn)	Hck Nef HTS 60, Runt-SMMHC FRET 81, RanGTP-Imp inh 64
Nc1ccc(C2(c3ccc(N)cc3)CN3CCC2CC3)cc1	RanGTP-Imp inh 49 | YIC FRET counter inactive
COc1ccc(OC)c(N2C(=O)NC(=O)/C(=C/c3ccc([N+](=O)[O-])s3)C2=O)c1	Hck Nef HTS 89 | Hck Nef conf inactive
CCN1C(=O)/C(=C/c2ccc3c(c2)CCN3CCCCl)C(=O)NC1=S	Hck Nef HTS 55 | Hck Nef conf active
N#CCCn1cc(C(=O)Nc2ccccc2Br)c(-c2ccc([N+](=O)[O-])cc2)n1	none
NC(N)=N/N=C/c1ccc(N(c2ccccc2)c2ccccc2)cc1	RanGTP-Imp inh 23 (no result: Runt-CBFb FRET, Tb hexokinase, Hck Nef HTS, Runt-SMMHC FRET) | YIC FRET counter inactive
Cc1cccc(N2C(=O)/C(=C/c3ccc(CN(CCC#N)S(C)(=O)=O)o3)C(=O)NC2=S)c1	Hck Nef HTS 53 | Hck Nef conf inactive
O=C1NC(=S)N(c2ccc(F)cc2)C(=O)/C1=C\c1ccoc1	Hck Nef HTS 79 (no result: RanGTP-Imp inh) | Hck Nef conf active
Cc1ccc(N2C(=O)/C(=C/c3ccc(CN(CCC#N)S(C)(=O)=O)o3)C(=O)NC2=S)cc1C	none
CN1C(=O)C(=Cc2coc3ccccc3c2=O)C(=O)N(C)C1=O	Hck Nef HTS 81 | Hck Nef conf active
C=CCNC(=O)c1c(N)n(CCN2CCOCC2)c2nc3ccccc3nc12	Runt-CBFb FRET 81, Hck Nef HTS 50, RanGTP-Imp inh 80
C[C@]12CCC3=C4CCC(=O)C=C4CC[C@H]3C1CC[C@@H]2O (stereo partly drawn)	none (no result: Runt-CBFb FRET, Tb hexokinase, Hck Nef HTS, Runt-SMMHC FRET)
O=[N+]([O-])c1cnc[nH]1	none (no result: Runt-CBFb FRET, Tb hexokinase, Hck Nef HTS, Runt-SMMHC FRET)
CCCCC(=O)N/N=C/c1c(O)n(CCc2ccc(OC)c(OC)c2)c(=O)[nH]c1=O	Hck Nef HTS 78 | Hck Nef conf inactive
CCOP(=O)(OCC)C(O)c1ccc(OC)cc1 (stereo not drawn)	none
O=c1[nH]c(O)c(/C=C2/C=CC(c3cc(Cl)ccc3Cl)=N2)c(=O)[nH]1	Runt-CBFb FRET 115, Runt-SMMHC FRET 80, RanGTP-Imp inh 38 | YIC FRET counter 4
CCc1ccc(N2C(=O)NC(=O)/C(=C\c3cc(C)n(-c4cc(C(=O)O)cc(C(=O)O)c4)c3C)C2=O)cc1	RanGTP-Imp inh 19 (no result: Runt-CBFb FRET, Tb hexokinase, Hck Nef HTS, Runt-SMMHC FRET) | YIC FRET counter inactive
O=C1NC(=O)N(Cc2ccccc2)C(=O)/C1=C\C=C\c1ccco1	Hck Nef HTS 59, RanGTP-Imp inh inconclusive | Hck Nef conf inactive
O=C1NC(=O)C(=Cc2ccc(OCCOc3ccc([N+](=O)[O-])cc3)cc2)C(=O)N1	Hck Nef HTS 63 | Hck Nef conf inactive
Cc1ccc(C2(O)CN3CCC2CC3)cc1 (stereo not drawn)	none (no result: Runt-CBFb FRET, Tb hexokinase, Hck Nef HTS, Runt-SMMHC FRET)
CN1C(=O)NC(=O)/C(=C\C=C\c2ccccc2[N+](=O)[O-])C1=O	Hck Nef HTS 93 (no result: RanGTP-Imp inh) | Hck Nef conf inactive
Cc1ccc2c(c1)N(C(C)C(=O)N1CCC3(CC1)OCCO3)C(=O)CO2 (stereo not drawn)	none (no result: Runt-CBFb FRET, Tb hexokinase, Hck Nef HTS, Runt-SMMHC FRET)
CS(=O)(=O)c1ccc(C(=O)N2CCC(C(=O)O)(c3ccccc3)CC2)cc1	none (no result: Runt-CBFb FRET, Tb hexokinase, Hck Nef HTS, Runt-SMMHC FRET)
Cc1c(C(=O)Nc2ccccc2)cc(-c2ccccc2)n1CCCN1CCOCC1	none
O=C1NC(=O)N(c2ccc(Cl)cc2)C(=O)/C1=C\c1ccc(Sc2nc3ccccc3[nH]2)o1	Hck Nef HTS 57 | Hck Nef conf inactive
Cc1cc(/C=C2\C(=O)NC(=O)N(c3ccc(F)cc3)C2=O)c(C)n1-c1ccc(C(=O)O)cc1	RanGTP-Imp inh 18 | YIC FRET counter inactive
c1ccc(C2CC3CC(c4ccco4)N2O3)cc1 (stereo not drawn)	none
Cc1cc(=O)n(-c2ccccc2)n1-c1ccccc1	none
O=C1NC(=O)N(CCc2ccc(F)cc2)C(=O)/C1=C\C=C\c1ccccc1	none (no result: RanGTP-Imp inh)
CN(C)c1ccc(/C=C/C=C2/C(=O)NC(=O)N(c3ccccc3)C2=O)cc1	Hck Nef HTS 57 | Hck Nef conf inactive
Cc1c2cnn(CC(=O)N3CCC4(CC3)OCCO4)c(=O)c2c(C)n1Cc1ccccc1Cl	none (no result: Runt-CBFb FRET, Tb hexokinase, Hck Nef HTS, Runt-SMMHC FRET)
O=C1NC(=O)C(=Cc2coc3ccc(O)cc3c2=O)C(=O)N1	Hck Nef HTS 78 | Hck Nef conf active
Cc1ccccc1NC(=O)NCCN1CC1	none
Cc1cc(C=C2C(=O)NC(=S)NC2=O)c(C)n1C1CCCC1	Hck Nef HTS 71 | Hck Nef conf inactive
COc1ccc(Cn2c(N)c(C(=O)NCc3ccco3)c3nc4ccccc4nc32)cc1OC	Hck Nef HTS 62, Runt-SMMHC FRET 57 (no result: RanGTP-Imp inh) | Hck Nef conf inactive
COc1ccc2nc(NC3=NCCN3)sc2c1	none
CN1C(=O)/C(=C/C=C/c2ccco2)C(=O)NC1=S	Hck Nef HTS 54 | Hck Nef conf inactive
C=CCN1C(=O)NC(=O)/C(=C/C=C/c2ccccc2)C1=O	Hck Nef HTS 51 | Hck Nef conf inactive
O=C1NC(=S)N(c2ccc(F)cc2)C(=O)/C1=C/c1ccco1	none (no result: Runt-CBFb FRET, Tb hexokinase, Hck Nef HTS, Runt-SMMHC FRET)
CN1C(=O)C(=Cc2ccc(Sc3ccccc3)o2)C(=O)N(C)C1=O	Hck Nef HTS 70 (no result: RanGTP-Imp inh) | Hck Nef conf inactive
C/C(CC(c1ccccc1)c1c(O)c2ccccc2oc1=O)=N\Nc1ccc([N+](=O)[O-])cc1[N+](=O)[O-] (stereo not drawn)	none
COc1cc(/C=C2\C(=O)NC(=O)N(c3ccccc3)C2=O)c([N+](=O)[O-])cc1OC	none (no result: RanGTP-Imp inh)
O=C1NC(=O)N(c2ccccc2)C(=O)/C1=C/C=C/c1ccco1	none
COc1cc(N2CCOCC2)ccc1C=C1C(=O)NC(=O)NC1=O	none
COCCNC(=O)c1c(N)n(CCC(C)C)c2nc3ccccc3nc12	Hck Nef HTS 64, Runt-SMMHC FRET 59, RanGTP-Imp inh 82 | Hck Nef conf inactive
Cc1ccc(N2C(=O)NC(=O)/C(=C\C=C\c3ccco3)C2=O)cc1C	Hck Nef HTS 68 | Hck Nef conf inactive
Cc1cc(/C=C2\C(=O)NC(=O)N(Cc3ccco3)C2=O)c(C)n1-c1ccc(C(=O)O)cc1	Hck Nef HTS 50 | Hck Nef conf inactive
O=C1NC(=O)C(=Cc2cccc(OCCOc3ccccc3)c2)C(=O)N1	none (no result: Runt-CBFb FRET, Tb hexokinase, Hck Nef HTS, Runt-SMMHC FRET)
